In publication PMC3992716 (European journal of pharmacology, 2013) one finds IC50 and EC50 data, which are given here for four compounds.

A word on the IC50: it is the concentration that gives 50% inhibition. A lower IC50 goes with higher potency. Usually EC50 stands for the midpoint of the concentration-response curve. Read a high EC50 as weaker potency.

Assay [1] has as its target T1, α4(2)β2(2)α5 (Homo sapiens, UniProt P17787+P30532+P43681). Type of assay: cell-based. The method, boiled down: (§1)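 Xenopus oocytes defolliculated with collagenase, clamped at −60 mV and perfused with Ringer's containing 1 μM atropine. Rising test compound concentrations were co-applied with control ACh (100 μM for α4(2)β2(2)α5, 30 μM for α4β2α6β2β3), alternating with ACh alone; fresh cells were used if ACh controls fell below 75%. Peak currents were normalised to the preceding ACh control.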

The target in assay [2] is T2, α4β2α6β2β3 (Homo sapiens, UniProt P17787+P43681+Q05901+Q15825). Type of assay: cell-based. The method, boiled down: as §1
T2 sequence (P43681 27-627): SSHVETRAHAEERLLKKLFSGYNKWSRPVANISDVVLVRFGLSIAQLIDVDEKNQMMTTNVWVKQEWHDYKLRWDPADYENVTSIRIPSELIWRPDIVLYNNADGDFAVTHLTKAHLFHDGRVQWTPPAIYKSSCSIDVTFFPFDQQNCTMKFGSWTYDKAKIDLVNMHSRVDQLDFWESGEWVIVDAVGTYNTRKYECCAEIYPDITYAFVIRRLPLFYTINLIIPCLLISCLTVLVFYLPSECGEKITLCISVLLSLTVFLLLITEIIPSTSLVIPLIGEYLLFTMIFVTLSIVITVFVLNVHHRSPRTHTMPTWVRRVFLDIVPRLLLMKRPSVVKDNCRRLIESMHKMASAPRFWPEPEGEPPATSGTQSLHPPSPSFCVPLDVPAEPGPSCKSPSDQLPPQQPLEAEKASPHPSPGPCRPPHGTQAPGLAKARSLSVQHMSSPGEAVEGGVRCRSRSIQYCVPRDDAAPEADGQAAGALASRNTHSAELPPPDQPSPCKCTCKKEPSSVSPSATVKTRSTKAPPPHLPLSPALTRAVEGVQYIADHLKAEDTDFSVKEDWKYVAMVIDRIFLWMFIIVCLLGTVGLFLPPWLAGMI
T2 sequence (P17787 26-502): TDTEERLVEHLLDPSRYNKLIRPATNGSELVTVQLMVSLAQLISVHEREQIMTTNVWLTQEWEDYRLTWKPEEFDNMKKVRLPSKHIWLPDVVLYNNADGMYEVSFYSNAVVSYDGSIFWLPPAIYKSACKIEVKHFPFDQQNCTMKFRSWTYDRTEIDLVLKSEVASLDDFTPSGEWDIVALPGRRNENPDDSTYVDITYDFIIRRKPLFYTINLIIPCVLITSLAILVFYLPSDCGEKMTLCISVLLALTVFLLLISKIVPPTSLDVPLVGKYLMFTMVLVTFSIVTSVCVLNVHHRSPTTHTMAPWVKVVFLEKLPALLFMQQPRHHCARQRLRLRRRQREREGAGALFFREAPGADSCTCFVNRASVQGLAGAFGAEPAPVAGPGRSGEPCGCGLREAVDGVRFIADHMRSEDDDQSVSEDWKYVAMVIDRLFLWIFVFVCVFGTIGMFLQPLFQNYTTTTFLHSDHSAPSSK
T2 sequence (Q15825 26-494): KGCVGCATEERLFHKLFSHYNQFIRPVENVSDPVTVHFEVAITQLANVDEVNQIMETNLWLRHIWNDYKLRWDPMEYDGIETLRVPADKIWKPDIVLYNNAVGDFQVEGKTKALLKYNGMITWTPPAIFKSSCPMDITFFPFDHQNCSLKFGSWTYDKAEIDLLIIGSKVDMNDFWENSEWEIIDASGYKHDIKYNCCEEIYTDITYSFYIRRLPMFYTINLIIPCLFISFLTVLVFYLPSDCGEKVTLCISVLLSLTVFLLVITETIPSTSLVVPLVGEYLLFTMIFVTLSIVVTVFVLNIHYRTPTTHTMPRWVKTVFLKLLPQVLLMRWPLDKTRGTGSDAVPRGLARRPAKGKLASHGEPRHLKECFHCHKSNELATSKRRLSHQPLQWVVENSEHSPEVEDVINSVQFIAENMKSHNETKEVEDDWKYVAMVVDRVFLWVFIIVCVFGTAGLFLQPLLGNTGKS
T2 sequence (Q05901 22-458): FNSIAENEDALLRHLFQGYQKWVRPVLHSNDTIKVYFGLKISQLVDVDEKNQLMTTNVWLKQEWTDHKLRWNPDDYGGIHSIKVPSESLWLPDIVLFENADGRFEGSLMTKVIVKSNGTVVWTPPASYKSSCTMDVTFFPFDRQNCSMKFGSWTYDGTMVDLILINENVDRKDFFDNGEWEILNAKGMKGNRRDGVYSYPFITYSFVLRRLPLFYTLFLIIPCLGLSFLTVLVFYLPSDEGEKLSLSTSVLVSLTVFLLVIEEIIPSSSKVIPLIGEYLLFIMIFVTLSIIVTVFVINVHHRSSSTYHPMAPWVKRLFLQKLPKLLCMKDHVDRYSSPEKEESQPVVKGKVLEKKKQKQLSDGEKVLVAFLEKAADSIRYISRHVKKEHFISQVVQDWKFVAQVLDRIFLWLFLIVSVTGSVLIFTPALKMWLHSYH
Assay [3] deals with T2, α4β2α6β2β3. Briefly: cell-based.
For assay [4], the target named is T1, α4(2)β2(2)α5. In words: cell-based.
For assay [5], the target named is α2(2)β2(2)α5 (Homo sapiens, UniProt P17787+P30532+Q15822). In words: two-electrode voltage clamp, Xenopus oocytes, agonist-evoked response. The format is cell-based. (Two-electrode voltage clamp is typically applied to oocytes expressing channels or transporters.)
Chain of α2(2)β2(2)α5 (Q15822 27-529): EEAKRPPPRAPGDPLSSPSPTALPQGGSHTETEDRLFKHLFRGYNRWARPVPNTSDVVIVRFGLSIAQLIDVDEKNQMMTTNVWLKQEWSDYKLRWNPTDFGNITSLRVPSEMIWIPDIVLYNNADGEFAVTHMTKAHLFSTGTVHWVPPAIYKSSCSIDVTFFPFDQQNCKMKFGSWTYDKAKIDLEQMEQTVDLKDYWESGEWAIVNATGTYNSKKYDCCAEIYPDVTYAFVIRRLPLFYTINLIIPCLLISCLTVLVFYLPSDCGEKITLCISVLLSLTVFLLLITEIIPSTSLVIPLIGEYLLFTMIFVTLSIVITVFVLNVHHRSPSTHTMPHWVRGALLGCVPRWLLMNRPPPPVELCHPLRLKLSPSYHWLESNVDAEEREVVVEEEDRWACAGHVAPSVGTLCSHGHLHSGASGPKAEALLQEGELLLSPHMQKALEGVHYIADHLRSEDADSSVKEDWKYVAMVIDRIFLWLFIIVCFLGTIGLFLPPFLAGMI
Chain of α2(2)β2(2)α5 (P17787 26-502): as the sequence (P17787 26-502) above
Chain of α2(2)β2(2)α5 (P30532 23-468): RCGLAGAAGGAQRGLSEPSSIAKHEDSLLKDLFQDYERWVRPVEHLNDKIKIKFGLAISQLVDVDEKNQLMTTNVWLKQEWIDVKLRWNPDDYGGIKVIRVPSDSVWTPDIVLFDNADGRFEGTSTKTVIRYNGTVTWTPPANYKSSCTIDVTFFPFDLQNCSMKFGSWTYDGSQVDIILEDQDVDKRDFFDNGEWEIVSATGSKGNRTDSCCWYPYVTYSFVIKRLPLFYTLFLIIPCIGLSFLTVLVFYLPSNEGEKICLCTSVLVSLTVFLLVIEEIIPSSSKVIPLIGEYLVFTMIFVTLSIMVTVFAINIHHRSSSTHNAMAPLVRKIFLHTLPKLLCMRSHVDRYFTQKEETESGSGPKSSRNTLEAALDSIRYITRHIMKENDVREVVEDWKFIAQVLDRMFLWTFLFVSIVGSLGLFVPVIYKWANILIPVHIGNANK

T1 sequence (P43681 27-627): as the sequence (P43681 27-627) above
T1 sequence (P17787 26-502): as the sequence (P17787 26-502) above
T1 sequence (P30532 23-468): as the sequence (P30532 23-468) above

Regarding `CNC1(C)C2CCC(C2)C1(C)C` (stereo not drawn) [R(-)Mecamylamine, N-2,3,3-tetramethylbicyclo[2.2.1]heptan-2-amine], the 50% inhibitory concentration (IC50) was 35 ± 5 µM in assay [1] and 13 ± 5 µM in assay [2].
For the compound `CN[C@@]1(C)[C@@H]2CC[C@@H](C2)C1(C)C` [S(+)Mecamylamine, N-2,3,3-tetramethylbicyclo[2.2.1]heptan-2-amine], the values for the concentration for half-maximal inhibition (IC50) in assay [1] and in assay [2] were 12 ± 1 µM and 14 ± 7 µM, respectively.
As for `CCOc1cncc(/C=C/CCNC)c1` [TC-2559], the EC50 came to 1.7 ± 0.3 µM in assay [3], 1.6 ± 0.3 µM in assay [4] and 6.2 ± 1 µM in assay [5].
In turn, `CN1CCC[C@H]1c1cccnc1` [nicotine] showed an EC50 in assay [5] of 1.6 ± 0.2 µM.
